Assay results as given in ChEMBL document CHEMBL3526029, “Disposition and metabolism of GSK2251052 in humans: a novel boron-containing antibiotic” (Drug Metab Dispos, 2013).

Key:
Plasma [1] = assay: AUC (0 to t) in plasma of healthy human treated with [14C]GSK2251052 at 1500 mg, iv infusion for 1 hr as single dose; format: ADME, organism-based; conditions: in vivo
Procedure, shortened: (§1)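 Six fasted healthy men received 1500 mg [14C]GSK2251052 as a 1-h constant-rate i.v. infusion. K2EDTA plasma was sampled from predose to 72 h, with profiling samples added at 96, 144 and 336 h. Parent and M3 were measured by validated LC/MS/MS after methanol/formic acid precipitation with stable-label internal standards (range 5–10,000 ng/ml). Noncompartmental analysis used actual times, linear-up/log-down trapezoids and CL = dose/AUC(0-∞).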

Plasma [2] = assay: AUC (0 to infinity) in plasma of healthy human treated with [14C]GSK2251052 at 1500 mg, iv infusion for 1 hr as single dose; format: ADME, organism-based; set-up: dose 1500 mg, route intravenous, time infinity; conditions: in vivo; procedure, shortened: as §1
Plasma [3] = assay: Cmax in plasma of healthy human treated with [14C]GSK2251052 at 1500 mg, iv infusion for 1 hr as single dose; format: ADME, organism-based; set-up: dose 1500 mg, route intravenous; conditions: in vivo; procedure, shortened: as §1
Plasma [4] = assay: Half life in plasma of healthy human treated with [14C]GSK2251052 at 1500 mg, iv infusion for 1 hr as single dose; format: ADME, organism-based; conditions: in vivo
Procedure, shortened: (§2)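 Healthy men got a single 1500 mg [14C] dose by 1 h i.v. infusion. K2EDTA blood was sampled up to 336 h. Radioactivity in blood and plasma was measured by LSC, with AMS for plasma below LLQ. Parent and M3 were measured by LC/MS/MS (5–10,000 ng/ml range). Noncompartmental analysis used actual times, with t1/2 = ln2/λz and Tmax observed directly, timed from infusion start.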

Plasma [5] = assay: Tmax in plasma of healthy human treated with [14C]GSK2251052 at 1500 mg, iv infusion for 1 hr as single dose; format: ADME, organism-based; conditions: in vivo; procedure, shortened: as §2
[6] = Drug recovery in cynomolgus monkey liver S9 fraction at pH 7.4 treated with [14C]GSK2251052 at 500 uM after 3 hrs by liquid scintillation counting in presence of NAD+; format: ADME, subcellular, Macaca fascicularis; conditions: s9, pH 7.4, 3 h
[7] = Drug recovery in cynomolgus monkey liver S9 fraction at pH 8.4 treated with [14C]GSK2251052 at 500 uM after 3 hrs by liquid scintillation counting in presence of NAD+; format: ADME, subcellular, Macaca fascicularis; conditions: s9, pH 8.4, 3 h
[8] = Drug recovery in cynomolgus monkey liver S9 fraction at pH 8.8 treated with [14C]GSK2251052 at 500 uM after 3 hrs by liquid scintillation counting in presence of NAD+; format: ADME, subcellular, Macaca fascicularis; conditions: s9, pH 8.8, 3 h
[9] = Drug recovery in cynomolgus monkey liver cytosol at pH 7.4 treated with [14C]GSK2251052 at 500 uM after 3 hrs by liquid scintillation counting in presence of NAD+; format: ADME, Macaca fascicularis; conditions: pH 7.4, 3 h
[10] = Drug recovery in cynomolgus monkey liver cytosol at pH 8.4 treated with in presence of NAD+ [14C]GSK2251052 at 500 uM after 3 hrs by liquid scintillation counting; format: ADME, Macaca fascicularis; conditions: pH 8.4, 3 h
[11] = Drug recovery in cynomolgus monkey liver microsomes at pH 7.4 treated with [14C]GSK2251052 at 500 uM after 3 hrs by liquid scintillation counting in presence of NAD+; format: ADME, Macaca fascicularis; conditions: pH 7.4, 3 h
[12] = Drug recovery in healthy human urine treated with [14C]GSK2251052 at 1500 mg, iv infusion for 1 hr as single dose after 120 to 336 hrs by HPLC method; format: ADME, organism-based; conditions: in vivo
Procedure, shortened: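 Urine pooled by weight per subject over 0–120 h; 120–336 h pools from all subjects combined into one composite. Centrifuged at ~21,000g, then supernatant profiled by HPLC (Atlantis T3, ammonium acetate pH 4.5/methanol, 30°C) with radiochemical detection plus MS identification. Results are % of dose, corrected for centrifugation recovery measured by triplicate LSC.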

[13] = Drug recovery in healthy human feces treated with [14C]GSK2251052 at 1500 mg, iv infusion for 1 hr as single dose after 120 hrs by HPLC method; format: ADME, organism-based; conditions: in vivo
Procedure, shortened: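 Feces pooled over 0–120 h per subject by sample weight. About 1 g homogenate extracted twice with 4 volumes of acetonitrile:methanol:water:formic acid (50:25:25:1) under 20 min sonication. Extracts dried and reconstituted in water:methanol 90:10. Profiled by HPLC (Atlantis T3, ammonium acetate pH 4.5/methanol, 30°C) with fraction radiocounting and Orbitrap MS. Results given as % of dose, corrected for extraction recovery.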

[14] = Drug metabolism in human liver cytosol assessed as ADH-mediated compound formation treated with GSK2251052 at 50 to 500 uM by spectrophotometry in presence of NAD+; format: ADME; conditions: TDE = time-dependent effect
[15] = Drug metabolism assessed as purified ADH (unknown origin)-mediated compound formation treated with GSK2251052 at 50 to 500 uM by spectrophotometry in presence of NAD+; format: ADME; conditions: human, TDE = time-dependent effect
Liver cytosol = assay: Drug metabolism in human liver cytosol assessed as compound formation treated with GSK2251052 at 50 to 500 uM after 3 hrs by spectrophotometry in presence of NAD+ and ADH inhibitor 4-MP; format: ADME
[16] = Drug recovery in healthy human feces treated with [14C]GSK2251052 at 1500 mg, iv infusion for 1 hr as single dose after 0 to 120 hrs by HPLC method; conditions: in vivo

SMILES | AUCt (Plasma [1]) [µg·h/mL] | AUC (Plasma [2]) [µg·h/mL] | Cmax (Plasma [3]) [µg/mL] | t1/2 (Plasma [4]) [h] | Tmax (Plasma [5]) [h] | Drug recovery [6] [%] | Drug recovery [7] [%] | Drug recovery [8] [%] | Drug recovery [9] [%] | Drug recovery [10] [%] | Drug recovery [11] [%] | Drug recovery ([12]; in the assay text read “0 to 120 hrs” for “120 to 336 hrs”) [%] | Drug recovery [13] [%] | Drug metabolism [14] | Drug metabolism [15] | Drug metabolism (Liver cytosol) | Drug recovery [16] [%] | Drug recovery ([12]; BLD = below limit of detection)
Cl.NC[C@H]1OB(O)c2c(OCCC(=O)O)cccc21 | 101 | 103 | 1.77 | 77.3 | 7 | 7.7 | 6.7 | 4.3 | 1.7 | 0.9 | 2.5 | 43.8 | 3.3 | tde | tde | metabolite_not_detected | 3.3 | 
CC(=O)NC[C@H]1OB(O)c2c(OCCC(=O)O)cccc21 |  |  |  |  |  |  |  |  |  |  |  |  |  |  |  |  |  | BLD
